Calb biofilm kill – mixtures killing C. albicans biofilm. C. albicans biofilm persisters + clotrimazole, fluorescence viability; primary screen in compound mixtures of four per well. AID 1242. inhibition, % at 7.6 µM. 120,000 compounds, 0.02% hits;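 active = inhibition above 30.3% in the primary screen of four-compound pools, then above 30% when the compound was retested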;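 note: compounds exposed to preformed 24 h biofilms for 48 h; 0% = untreated biofilm control and 100% = clotrimazole plus chlorhexidine kill blank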
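System: C. albicans CAF4-2 wild-type biofilms; Medium: RPMI/MOPS medium, pH 7.0; Reagent: Clotrimazole, 50 µg/mL; Times: biofilm formation 24 h, compound exposure 48 h, 37 °C; Detection: 2-h Alamar Blue fluorescence, 535/590 nm excitation/emission; Evaluation: percent inhibition of biofilm viability.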
ABCB1 block – blocks JC-1 efflux by human ABCB1 transporter. AID 1326. 190,000 compounds, 0.067% hits. P08183. CCRF-Adr cells, flow cytometry. inhibition, % at 6.6 µM; in the data active = inhibition above about 40%;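 note: 0% = vehicle and 100% = reference inhibitor; higher value means more JC-1 retained so stronger ABCB1 efflux block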
ROMK primary – modulators of human ROMK potassium channel | P48048 | Tet-inducible ROMK, thallium flux fluorescence; actives lie on both sides | B-score at 10 µM | 130,000 compounds, 2% hits | AID 1918;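 active = signal ratio slope over the read window, or its plate-corrected B-score, at least 3 SD from the plate mean, either direction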;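 note: B-score of the F/F0 ratio slope over 7 to 12 s after thallium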
ABCG2 block – human ABCG2 inhibition, ABCB1 as counter-screen; Q9UNQ0; IgMXP3 cells, JC-1 efflux, flow cytometry; inhibition, % at 6.6 µM; 190,000 compounds, 0.1% hits;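 active = inhibition above 80%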;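 note: 0% = DMSO and 100% = nicardipine control wells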
Target sequence (Q9UNQ0 whole entry, looked up): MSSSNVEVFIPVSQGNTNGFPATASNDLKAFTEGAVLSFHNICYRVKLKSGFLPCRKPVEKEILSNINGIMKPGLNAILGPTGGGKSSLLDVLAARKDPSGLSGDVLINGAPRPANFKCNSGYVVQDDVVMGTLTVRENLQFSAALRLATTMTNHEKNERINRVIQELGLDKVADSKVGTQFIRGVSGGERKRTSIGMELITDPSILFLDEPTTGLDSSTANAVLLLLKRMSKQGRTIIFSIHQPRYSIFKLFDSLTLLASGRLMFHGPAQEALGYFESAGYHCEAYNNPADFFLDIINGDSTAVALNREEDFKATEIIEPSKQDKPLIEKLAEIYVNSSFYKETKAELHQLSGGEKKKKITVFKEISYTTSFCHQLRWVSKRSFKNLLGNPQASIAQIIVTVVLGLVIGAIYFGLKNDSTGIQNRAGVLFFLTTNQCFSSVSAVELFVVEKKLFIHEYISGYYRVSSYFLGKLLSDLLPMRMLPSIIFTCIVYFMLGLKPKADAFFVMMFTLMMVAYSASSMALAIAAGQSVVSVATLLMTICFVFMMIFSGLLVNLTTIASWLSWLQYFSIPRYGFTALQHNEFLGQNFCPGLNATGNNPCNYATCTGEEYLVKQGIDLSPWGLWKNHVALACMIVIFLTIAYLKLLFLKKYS
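Measure – % inhibition of efflux relative to nicardipine and DMSO · Test system – ABCG2 IgMXP3 and barcoded ABCB1 CCRF-Adr cell mix · Control set – nicardipine as high control, DMSO as low control · Compound – one concentration, 6.6 µM final · Signal – flow cytometry of retained JC-1 fluorescence · Timing – 10 min exposure at 25 °C with rotation, no wash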
TRPML3 ag – human mucolipin-3 channel agonism; Q8TDD5; HEK293 TRPML3-YFP, Fluo-8 calcium fluorescence; 100% = the carbachol control signal; activation, % at 3 µM; 220,000 compounds, 0.29% hits; AID 1448;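 active = activation above its plate's cutoff, the mean activation of the plate's test wells plus 3 SD, cut at about 12% in these data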;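 note: 0% = DMSO only wells and 100% = carbachol wells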
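Material: TRPML3-YFP stable HEK293 cells | Dosing: One concentration, 3 µM nominal, 0.3% DMSO | Timing: 125 s total fluorescence read per well | Technique: Fluo-8 calcium dye fluorescence, ex 470-495, em 515-575 nm | Measure: Percent activation from peak-to-basal fluorescence ratio, scaled between DMSO and carbachol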
zfTRPN1 agonist – activates the zebrafish TRPN1 channel | HEK293 zebrafish TRPN1-YFP, Fluo-8 calcium fluorescence; 100% = response to 87 µM carbachol | activation, % at 3 µM | 220,000 compounds, 0.18% hits;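 active = activation above its plate's cutoff, the mean activation of test wells on that plate plus 3 SD, cut at about 19% in these data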;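 note: 0% = DMSO alone and 100% = 87 µM carbachol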
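Control set: carbachol 87 µM as high control, DMSO as low control; system: HEK293 stable line with zebrafish TRPN1-YFP; read-out: % activation versus carbachol response; detection: intracellular calcium fluorescence with Fluo-8; doses: single test compound dose, 3 µM nominal, 0.3% DMSO; schedule: dye 1 h 37 °C plus 30 min RT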
ABCB1 single pt – inhibits human ABCB1 efflux, confirmed at single point. shares compounds with ABCG2 block. CCRF-Adr cells, JC-1 efflux, flow cytometry. inhibition, % at 6.6 µM. 270 compounds, 7% hits. AID 1451;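 active = inhibition of pump activity above 50%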;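 note: 0% = DMSO and 100% = nicardipine full pump inhibition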
ABCG2 single pt – confirmation of human ABCG2 transporter inhibitors, ABCB1 counter-screen. shares compounds with ABCG2 block. IgMXP3 cells, JC-1 efflux, flow cytometry. inhibition, % at 6.6 µM. 270 compounds, 6% hits. AID 1453;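 active = inhibition above 50%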;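 note: 0% = DMSO wells and 100% = nicardipine pump inhibitor wells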
IgMXP3 autofluor – IgMXP3 autofluorescence flag for ABCG2 confirmation; shares compounds with ABCG2 block; IgMXP3 cells, compound autofluorescence 488/530 nm, flow; hits give high values; fluorescence at 6.6 µM; 270 compounds, 30% hits; AID 1480;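 active = fluorescence in ABCG2-expressing cells above the plate's control-well mean plus 3 SD, cut at about 15 in these data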;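 note: median cell fluorescence with compound minus that of DMSO-treated control cells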
CCRF autofluor – CCRF-Adr autofluorescence flag for ABCB1 confirmation; AID 1483; fluorescence at 6.6 µM; 270 compounds, 30% hits; shares compounds with ABCG2 block; CCRF-Adr cells, compound autofluorescence 488/530 nm, flow cytometry; hits give high values;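 active = fluorescence beyond the plate control mean plus 3 SD, with a fluorescence-to-maximum score over 2, cut at about 25 in these data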
* hit, by the source's call; nt = no result shown; + = active, no number. Many of the other results were omitted from the sample, so hits are more common in it than they were.

SMILES | Calb biofilm kill | ABCB1 block | ROMK primary | ABCG2 block | TRPML3 ag | zfTRPN1 agonist | ABCB1 single pt | ABCG2 single pt | IgMXP3 autofluor | CCRF autofluor
Cc1nn(-c2ccccc2)c(N2CCCC2)c1/C=N/NC(=O)c1cc(-c2cccnc2)nc2ccccc12 | 18 | 7 | nt | 18 | 0 | 0 | nt | nt | nt | nt
COc1ccc(CN2CCNC(=O)C2CC(=O)NCc2cnn(C)c2)cc1OC (centres undefined) | 12 | 0 | 0.48 | -1 | 2 | 0 | nt | nt | nt | nt
CCCCN(C)C1=CC2=CC(=C(C#N)C#N)CCC2CC1 (centres undefined) | 25 | + | nt | 85* | 225* | 239* | 164* | 49 | 44* | 232*
O=C(CCN1CCC(c2ccc(Cl)s2)=N1)c1ccc(Cl)s1 | 8 | nt | nt | nt | 1 | 3 | nt | nt | nt | nt
Cc1cc(C(=O)N2CCN(c3ccccn3)CC2)no1 | nt | 0 | nt | 0 | 0 | 1 | nt | nt | nt | nt
O=C(Nc1ccc(F)cc1)NC1CCN(Cc2nnnn2Cc2ccco2)CC1 | nt | 1 | 0.088 | 83* | 0 | 1 | 1 | 21 | -1.7 | -2.9
COc1cc2c(C#N)c(N3CCCC3)nc(N)c2c(N)n1 | 10 | nt | 0.16 | nt | 0 | 3 | nt | nt | nt | nt
Cc1cc(NC(=O)C(C)C)n(-c2nc3ccccc3s2)n1 | 7 | 4 | -0.16 | 81* | 0 | -1 | 0 | 30 | 3.2 | 10
O=[N+]([O-])c1ccc(C2CCCC/C2=N/OCc2ccccc2F)c([N+](=O)[O-])c1 (centres undefined) | nt | 2 | nt | 8 | 0 | 0 | nt | nt | nt | nt
CCC(C)c1ccc(NC(=S)NCCn2cc(Br)cn2)cc1 (centres undefined) | 0 | 7 | -1.6 | 126* | 0 | -1 | 1 | 34 | -1.7 | -3.2
COc1ccc(/C=N/Nc2cc(=O)n(C)c(=O)n2C)cc1OC | 24 | 3 | nt | 88* | 1 | 1 | 2 | 48 | 23* | 7.9
CCn1c(N2CCN(C(=S)Nc3ccc(OC)cc3)CC2)nc2ccccc21 | 2 | 0 | -2.8 | 4 | 1 | 2 | nt | nt | nt | nt
COc1ccc(NC(=S)NCc2cccn2C)cc1 | 0 | 3 | nt | 75 | 1 | 0 | 1 | 12 | -2.2 | -4.4
CSc1c(CC(=O)Nc2ccccc2)n(Cc2ccccc2)c2ccccc12 | 22 | 0 | nt | 16 | 0 | -2 | nt | nt | nt | nt
O=C(NCCCc1ccccc1)Nc1cccc(Cl)c1 | 17 | 0 | nt | 94* | 1 | 2 | 2 | 21 | -0.04 | -1.7
COc1ccccc1OCCOc1ccc(C(=O)c2ccccc2)cc1 | 19 | 5 | -0.99 | 87* | 0 | 0 | -11 | 31 | 52* | 82*
CN(C(=S)NC(=O)Cc1ccccc1)c1ccccc1 | 10 | -1 | 0.048 | -4 | 0 | 0 | nt | nt | nt | nt
CCCCn1c(N)c(N(CC)C(=O)CSc2nnnn2-c2cc(C)ccc2C)c(=O)[nH]c1=O | 9 | 0 | 0.54 | -1 | 0 | -3 | nt | nt | nt | nt
CCC(NC(=O)CCl)c1ccc(C)cc1 (centres undefined) | 8 | 6 | 0.45 | 72 | 1 | -1 | 3 | 0 | -0.84 | 2.7
COc1ccc(Cn2c(C3CCCCC3)nc3c(c(=O)c4ccccc4n3C)c2=O)cc1 | 14 | nt | nt | nt | 0 | 0 | nt | nt | nt | nt
COC(=O)C1=C(C)NC(=O)/C1=C\N(C)C | 16 | 0 | 0.21 | 0 | 1 | -1 | nt | nt | nt | nt
Cc1ccc(NC(=O)C2CCCN2C(=O)NCc2ccccc2)cc1 (centres undefined) | 2 | 0 | 0.029 | 2 | 0 | 0 | nt | nt | nt | nt
Cn1ccnc1SCC(=O)N1CCN(S(=O)(=O)c2ccccc2)CC1 | 11 | 0 | 0.71 | 2 | 0 | 1 | nt | nt | nt | nt
CC(C)C[C@H](NC(=O)c1nc[nH]c1C(=O)NCc1ccccc1)C(=O)OCc1ccccc1 | 16 | 1 | nt | 5 | 1 | 2 | nt | nt | nt | nt
Cc1c(C(=O)Nc2ccc(F)cc2)c2ccccn2c1CCc1ccncc1 | 6 | 13 | nt | 5 | 0 | 0 | 24 | 27 | 2.7 | -0.14
SMILES | Calb biofilm kill | ABCB1 block | ROMK primary | ABCG2 block | TRPML3 ag | zfTRPN1 agonist | ABCB1 single pt | ABCG2 single pt | IgMXP3 autofluor | CCRF autofluor
CCN(CC)S(=O)(=O)c1ccc(OC)c(NC(=O)c2cccc(C)c2[N+](=O)[O-])c1 | 9 | 3 | -0.3 | 88* | 0 | 1 | 1 | 48 | 4.7 | 2.9
Cc1cc(C)c(C(=O)COC(=O)CCNS(=O)(=O)c2c(Cl)cccc2Cl)cc1C | 8 | 3 | nt | 97* | 0 | 0 | 10 | 47 | -1.8 | -4.9
CCN(CC)P(=O)(Nc1cccc(C(F)(F)F)c1)c1ccc(N(C)C)cc1NC(=O)c1ccco1 (centres undefined) | 14 | 56* | -0.69 | 22 | 0 | -2 | 62* | 13 | -0.04 | 37*
CC(C)CCn1c(O)c(N=Nc2ccccn2)c2ccccc21 | 10 | 2 | 0.97 | 87* | 1 | 1 | 4 | 44 | -1.1 | -4.8
CC(C)c1ccccc1NC(=O)CC1(CC(=O)O)CCCC1 | 10 | nt | nt | nt | 1 | 0 | nt | nt | nt | nt
COc1cccc(NC(=O)Nc2ccncc2)c1 | 13 | 44* | 1.1 | 59 | 1 | 1 | 1 | 29 | 0.96 | 5
CCOc1nc(NCCO)nc(Nc2ccc([N+](=O)[O-])cc2)n1 | 1 | 2 | nt | 68 | 1 | 1 | -1 | 34 | -1.4 | -0.59
CCOc1nc(SCCOc2ccc(Cl)cc2Cl)nc(N(C)C)n1 | 9 | 1 | 0.24 | 2 | -1 | 0 | nt | nt | nt | nt
COC(=O)C1=C(C)NC(C)=C(C(=O)OC)C1c1ccc(-c2cccc(Cl)c2Cl)o1 | 22 | 4 | nt | 85* | 0 | 1 | 8 | 6 | 0.21 | -1.3
COc1cccc(CCc2nnc(CCC(=O)NC(C)c3c(C)nn(C)c3C)o2)c1 (centres undefined) | 3 | 0 | 0.66 | 0 | 1 | 0 | nt | nt | nt | nt
O=[N+]([O-])c1ccc(N2CCN(c3ccccc3F)CC2)c(S(=O)(=O)N2CCOCC2)c1 | 10 | nt | nt | nt | 1 | 1 | 1 | 5 | -1.3 | 0.76
CCOc1ccccc1NC(=O)C(OC(=O)c1ccc(N(C)C)cc1)c1ccccc1 (centres undefined) | 13 | 5 | nt | 117* | 0 | 0 | 38 | 63* | 2.2 | 21
CCCS(=O)(=O)NCCc1csc(-c2ccc(OC)c(OC)c2)n1 | 22 | nt | nt | nt | 0 | 2 | nt | nt | nt | nt
